Data on 10 molecules can be found in paper PMC4059272 (Journal of Medicinal Chemistry, 2014).

The subject of one experiment is PgR gene. The experiment in a line: RT-PCR of estrogen-responsive gene PgR in MCF-7:WS8 cells. The experiment is classed as cell-based, human. To be noted: MCF-7:WS8, 48 h; E2 at 10^–10 M, other compounds at 10^–6 M. The essentials: (§1)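 MCF-7:WS8 cells kept in phenol-red RPMI 1640 with 10% FBS, glutamine, nonessential amino acids and 6 ng/mL insulin at 37 °C, 5% CO2. Cells were estrogen-starved 3 days, seeded at 300 000 cells/well the day before, and treated 48 h. RNA was taken in Trizol and run as SYBR green real-time PCR with 36B4 as reference.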

Another experiment has as its system pS2 gene. The experiment in a line: RT-PCR of estrogen-responsive gene pS2 in MCF-7:WS8 cells. The format is cell-based, human. To be noted: MCF-7:WS8, 48 h; E2 at 10^–10 M, other compounds at 10^–6 M. The essentials: as §1
A further experiment has as its system GREB1 gene. The experiment in a line: RT-PCR of estrogen-responsive gene GREB1 in MCF-7:WS8 cells. The format is cell-based, human. To be noted: MCF-7:WS8, 48 h; E2 at 10^–10 M, other compounds at 10^–6 M. A digest of the protocol: as §1
Another experiment deals with T1, ERα (Homo sapiens, UniProt P03372).
T1 sequence (P03372 1-595): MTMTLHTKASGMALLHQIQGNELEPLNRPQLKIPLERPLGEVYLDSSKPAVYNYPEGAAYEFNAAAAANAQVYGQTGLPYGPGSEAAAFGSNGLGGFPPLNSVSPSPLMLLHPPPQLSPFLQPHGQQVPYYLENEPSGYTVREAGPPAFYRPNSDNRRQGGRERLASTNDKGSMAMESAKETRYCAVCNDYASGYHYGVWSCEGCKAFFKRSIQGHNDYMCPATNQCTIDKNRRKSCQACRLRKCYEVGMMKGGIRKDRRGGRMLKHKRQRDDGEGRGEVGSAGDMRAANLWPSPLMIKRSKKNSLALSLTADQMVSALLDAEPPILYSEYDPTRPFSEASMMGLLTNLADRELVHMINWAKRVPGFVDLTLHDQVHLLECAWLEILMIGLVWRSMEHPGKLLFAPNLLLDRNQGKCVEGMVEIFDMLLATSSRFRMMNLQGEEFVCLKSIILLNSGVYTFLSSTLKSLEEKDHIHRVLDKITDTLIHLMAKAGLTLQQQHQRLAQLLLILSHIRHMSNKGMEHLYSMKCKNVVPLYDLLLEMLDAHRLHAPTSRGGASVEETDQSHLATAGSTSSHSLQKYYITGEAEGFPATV
Briefly: Immunoblotting of ERα protein levels in MCF-7:WS8 cells. The experiment is classed as cell-based. To be noted: for regulation of ERα protein levels: MCF-7:WS8, 24 h treatment. For orientation: A western blot detects proteins with antibodies after separation by electrophoresis.

The subject of experiment [1] is MCF-7:WS8 cells. Briefly: DNA based growth assay, combination treatments with 10^–10 M E2. The format is cell-based, human. To be noted: for inhibition of 10^–10 M E2-induced growth: MCF-7:WS8, at 10^–6 M.
The next experiment deals with prolactin gene (Prl). Briefly: RT-PCR of prolactin. The format is cell-based, rat. To be noted: GH3 cells, top concentration of 10^–6 M, with 1 nM E2.
Experiment [2] deals with MCF-7:WS8 cells. Briefly: DNA quantification growth assay, compounds alone. The format is cell-based, human. To be noted: for estrogenic properties on cell growth: MCF-7:WS8, compounds alone, concentration range 10^–12–10^–6 M.

On to `CCC(=C(c1ccc(O)cc1)c1ccc(O)cc1)c1ccc(O)cc1` [3OHTPE], for which the “effect on PgR mRNA expression” value in the experiment on PgR gene was “partial estrogenic effect”. In addition, the “effect on pS2 mRNA expression” value in the experiment on pS2 gene is “partial estrogenic effect”. The “effect on GREB1 mRNA expression” value in the experiment with GREB1 gene is “partial estrogenic effect”. Further, the “regulation of ERα protein levels” value at ERα is “up-regulated the protein levels”.

For the molecule `CCC(=C(c1ccc(O)cc1)c1ccc(OCCN(C)C)cc1)c1ccccc1` [4OHT, 4-hydroxytamoxifen], the “effect on pS2 mRNA expression” value in the experiment with pS2 gene is given as “no significant effect”. Also, in the experiment with GREB1 gene, the “effect on GREB1 mRNA expression” value is “no significant effect”. In addition, the “inhibition of 10^–10 M E2-induced growth” value in the experiment on MCF-7:WS8 cells [1] is reported as “completely”. Moreover, in the experiment on prolactin gene (Prl), the “inhibition of 1 nM E2-induced Prl gene up-regulation” value is recorded as “completely inhibit”. Further, the “estrogenic properties on cell growth” value with MCF-7:WS8 cells [2] is reported as “no estrogenic properties”.

On to `CCC(=C(c1ccc(O)cc1)c1ccc(O)cc1)c1ccccc1` [BPTPE], for which, in the experiment with PgR gene, the “effect on PgR mRNA expression” value is listed as “partial estrogenic effect”. Further, in the experiment with pS2 gene, the “effect on pS2 mRNA expression” value is on record as “partial estrogenic effect”. For the same molecule, the “effect on GREB1 mRNA expression” value with GREB1 gene was “partial estrogenic effect”. Further, on ERα, the “regulation of ERα protein levels” value is “up-regulated the protein levels”. The “partial agonist growth level, % max of E2 curve” value with MCF-7:WS8 cells [2] (MCF-7:WS8, over the range 10^–12–10^–9 M) is reported as 50%.

Consider `C[C@]12CC[C@@H]3c4ccc(O)cc4CC[C@H]3[C@@H]1CC[C@@H]2O` [E2, 17β-estradiol], for which, in the experiment with PgR gene, the “effect on PgR mRNA expression” value is given as “induced expression”. Also, the “effect on pS2 mRNA expression” value with pS2 gene is recorded as “induced expression”. For the same molecule, the “effect on GREB1 mRNA expression” value with GREB1 gene is “induced expression”.

On to `CN(C)CCOc1ccc2c(c1)CCCC(c1ccccc1)=C2c1ccc(O)cc1` [EFR4OHT], for which the “effect on PgR mRNA expression” value in the experiment on PgR gene is on record as “induce expression”. Further, the “effect on pS2 mRNA expression” value with pS2 gene was “induce expression”. The “effect on GREB1 mRNA expression” value with GREB1 gene is given as “induce expression”.

Take `CNCCOc1ccc2c(c1)CCCC(c1ccccc1)=C2c1ccc(O)cc1` [EFREndox, 4-(3-(2-(Methylamino)ethoxy)-8-phenyl-6,7-dihydro-5H-benzocyclohepten-9-yl)phenol]: in the experiment on PgR gene, the “effect on PgR mRNA expression” value was “induce expression”. The “effect on pS2 mRNA expression” value in the experiment on pS2 gene is reported as “induce expression”. The “effect on GREB1 mRNA expression” value in the experiment on GREB1 gene is on record as “induce expression”. Besides, in the experiment with MCF-7:WS8 cells [1] (MCF-7:WS8, 10^–6 M compound with 10^–10 M E2), the “inhibition of E2-stimulated cell growth at top concentration” value is “about 10%”.

For `CC/C(=C(\c1ccc(O)cc1)c1ccc(OCCNC)cc1)c1ccccc1` [Endoxifen, 4-hydroxy-N-desmethyltamoxifen], on ERα, the “regulation of ERα protein levels” value is listed as “up-regulation”. Also, in the experiment on MCF-7:WS8 cells [1], the “inhibition of 10^–10 M E2-induced growth” value is recorded as “completely”. Further, the “estrogenic properties on cell growth” value in the experiment on MCF-7:WS8 cells [2] is reported as “no estrogenic properties”.

Take `C[C@]12CC[C@@H]3c4ccc(O)cc4C[C@@H](CCCCCCCCC[S+]([O-])CCCC(F)(F)C(F)(F)F)[C@H]3[C@@H]1CC[C@@H]2O` (stereo partly drawn) [Fulvestrant]: the “reduction (down-regulation) of ERα level by densitometry” value on ERα (MCF-7:WS8, 24 h, E2 at 1 nM) is on record as “more than 90%”.

For `CCOc1ccc2c(c1)CCCC(c1ccccc1)=C2c1ccc(OCCN(C)C)cc1` [ZFR4OHT], the “effect on pS2 mRNA expression” value in the experiment with pS2 gene was “no significant effect”. Moreover, the “effect on GREB1 mRNA expression” value in the experiment on GREB1 gene is recorded as “no significant effect”. In addition, the “inhibition of 1 nM E2-induced Prl gene up-regulation” value with prolactin gene (Prl) is on record as “completely inhibit”. Besides, in the experiment with MCF-7:WS8 cells [2], the “estrogenic properties on cell growth” value is given as “no estrogenic properties”.

With `CNCCOc1ccc(C2=C(c3ccccc3)CCCc3cc(O)ccc32)cc1` [ZFREndox, 9-(4-(2-(Methylamino)ethoxy)phenyl)-8-phenyl-6,7-dihydro-5H-benzocyclohepten-3-ol], the “effect on pS2 mRNA expression” value in the experiment on pS2 gene is given as “no significant effect”. Besides, the “effect on GREB1 mRNA expression” value in the experiment on GREB1 gene is “no significant effect”. For the same molecule, the “inhibition of 1 nM E2-induced Prl gene up-regulation” value in the experiment on prolactin gene (Prl) was “completely inhibit”. In the experiment on MCF-7:WS8 cells [2], the “estrogenic properties on cell growth” value is reported as “no estrogenic properties”.
